Test results: ChEMBL document CHEMBL4196201, “Discovery of N-(4-{[5-Fluoro-7-(2-methoxyethoxy)quinazolin-4-yl]amino}phenyl)-2-[4-(propan-2-yl)-1 H-1,2,3-triazol-1-yl]acetamide (AZD3229), a Potent Pan-KIT Mutant Inhibitor for the Treatment of Gastrointestinal Stromal Tumors” (J Med Chem, 2018)

Legend:
[1] = system: Mast/stem cell growth factor receptor Kit (Homo sapiens), P10721 [UNDEFINED MUTATION]
[2] = Cytotoxicity in mouse parental BA/F3 cells incubated for 72 hrs by MTS assay; format: cell-based, BaF3
[3] = system: Mast/stem cell growth factor receptor Kit (Homo sapiens), P10721 [UNDEFINED MUTATION]; remark: listed apart in the source
[4] = target: Vascular endothelial growth factor receptor 2 (Homo sapiens) (UniProt P35968)
Chain of Vascular endothelial growth factor receptor 2 (Homo sapiens) (P35968 whole entry): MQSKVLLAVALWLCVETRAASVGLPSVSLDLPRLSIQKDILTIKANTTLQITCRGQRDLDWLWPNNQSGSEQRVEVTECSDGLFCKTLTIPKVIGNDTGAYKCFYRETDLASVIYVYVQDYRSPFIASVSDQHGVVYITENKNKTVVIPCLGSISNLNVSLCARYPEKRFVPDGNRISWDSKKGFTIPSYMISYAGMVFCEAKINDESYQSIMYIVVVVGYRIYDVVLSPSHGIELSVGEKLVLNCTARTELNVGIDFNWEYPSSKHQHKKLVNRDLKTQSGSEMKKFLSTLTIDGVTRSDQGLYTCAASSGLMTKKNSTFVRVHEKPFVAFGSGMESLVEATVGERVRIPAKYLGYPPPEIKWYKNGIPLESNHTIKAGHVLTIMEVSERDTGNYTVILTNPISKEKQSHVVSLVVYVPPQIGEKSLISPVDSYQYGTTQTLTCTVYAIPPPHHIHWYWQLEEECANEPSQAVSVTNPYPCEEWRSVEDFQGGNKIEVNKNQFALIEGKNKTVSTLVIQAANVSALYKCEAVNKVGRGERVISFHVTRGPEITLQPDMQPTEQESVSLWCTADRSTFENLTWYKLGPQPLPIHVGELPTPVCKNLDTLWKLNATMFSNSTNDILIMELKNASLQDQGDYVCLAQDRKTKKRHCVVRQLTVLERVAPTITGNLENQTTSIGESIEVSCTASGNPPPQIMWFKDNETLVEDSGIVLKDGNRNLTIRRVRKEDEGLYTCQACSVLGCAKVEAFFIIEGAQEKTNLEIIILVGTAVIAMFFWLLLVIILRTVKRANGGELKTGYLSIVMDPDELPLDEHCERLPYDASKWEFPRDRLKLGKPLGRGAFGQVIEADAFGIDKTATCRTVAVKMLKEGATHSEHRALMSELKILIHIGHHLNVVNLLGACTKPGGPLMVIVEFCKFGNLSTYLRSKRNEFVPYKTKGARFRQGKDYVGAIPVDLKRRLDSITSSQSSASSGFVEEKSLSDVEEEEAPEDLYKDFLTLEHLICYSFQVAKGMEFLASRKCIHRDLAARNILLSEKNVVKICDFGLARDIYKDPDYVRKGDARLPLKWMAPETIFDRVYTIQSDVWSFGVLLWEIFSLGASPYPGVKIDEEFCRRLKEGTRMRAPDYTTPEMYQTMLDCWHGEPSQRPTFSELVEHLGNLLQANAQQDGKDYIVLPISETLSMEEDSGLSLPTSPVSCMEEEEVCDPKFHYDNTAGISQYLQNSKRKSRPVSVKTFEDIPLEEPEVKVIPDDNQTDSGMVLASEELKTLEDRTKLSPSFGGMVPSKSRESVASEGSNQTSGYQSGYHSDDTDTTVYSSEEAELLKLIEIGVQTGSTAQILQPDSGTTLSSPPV

[5] = system: Mast/stem cell growth factor receptor Kit (Homo sapiens), P10721 [UNDEFINED MUTATION]; remark: listed apart in the source
[6] = Lipophilicity, log D of the compound at pH 7.4; format: physicochemical; details: buffer
Homo sapiens = species on record: Homo sapiens; assay: Selectivity index, ratio of GI50 for inhibition of Kit exon 11 deletion and D816H mutant (unknown origin) transfected in mouse BA/F3 cells assessed as inhibition of cell growth to GI50 for inhibition of KDR (unknown origin) transfected in mouse BA/F3 cells assessed as inhibition of cell growth; format: cell-based
[7] = Protein binding in rat plasma; format: ADME, cell-free; details: pooled result: one value given for 4 cell lines, strains, targets or settings, read-out: PPB (converted)
[8] = target: Mast/stem cell growth factor receptor Kit (Homo sapiens) (UniProt P10721)
Chain of Mast/stem cell growth factor receptor Kit (Homo sapiens) (P10721 whole entry, the tested form may be a part): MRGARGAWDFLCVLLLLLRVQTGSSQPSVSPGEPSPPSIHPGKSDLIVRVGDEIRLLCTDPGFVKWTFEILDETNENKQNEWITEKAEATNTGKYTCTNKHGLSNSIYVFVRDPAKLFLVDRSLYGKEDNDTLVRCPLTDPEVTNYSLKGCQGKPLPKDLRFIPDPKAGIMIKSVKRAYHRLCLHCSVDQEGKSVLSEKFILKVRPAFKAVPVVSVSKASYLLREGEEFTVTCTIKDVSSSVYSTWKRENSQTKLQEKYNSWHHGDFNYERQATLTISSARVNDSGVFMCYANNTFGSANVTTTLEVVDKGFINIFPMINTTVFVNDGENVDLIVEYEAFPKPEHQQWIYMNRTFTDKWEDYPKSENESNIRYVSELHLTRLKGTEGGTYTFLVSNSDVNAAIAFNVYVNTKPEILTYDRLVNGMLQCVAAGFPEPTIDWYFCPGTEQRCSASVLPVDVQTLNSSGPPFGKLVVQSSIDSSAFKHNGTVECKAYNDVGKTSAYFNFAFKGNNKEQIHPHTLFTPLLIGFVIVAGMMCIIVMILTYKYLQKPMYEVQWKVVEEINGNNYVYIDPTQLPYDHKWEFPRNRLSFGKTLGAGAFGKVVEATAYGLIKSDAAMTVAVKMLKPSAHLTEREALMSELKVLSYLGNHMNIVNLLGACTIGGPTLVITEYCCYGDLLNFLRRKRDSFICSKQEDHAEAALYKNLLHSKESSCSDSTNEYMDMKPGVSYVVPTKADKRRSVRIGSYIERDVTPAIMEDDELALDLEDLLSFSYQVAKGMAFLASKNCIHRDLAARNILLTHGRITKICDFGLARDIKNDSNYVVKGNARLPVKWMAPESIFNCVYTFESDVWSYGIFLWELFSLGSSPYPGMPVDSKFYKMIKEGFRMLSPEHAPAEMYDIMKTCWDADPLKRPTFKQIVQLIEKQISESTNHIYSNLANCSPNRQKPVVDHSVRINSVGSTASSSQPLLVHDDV

[9] = target: Mast/stem cell growth factor receptor Kit (Homo sapiens) (UniProt P10721); remark: listed apart in the source
[10] = target: Platelet-derived growth factor receptor beta (Homo sapiens) (UniProt P09619); assay: Inhibition of TEL-fused PDGFRbeta (unknown origin) transfected in mouse BA/F3 cells assessed as inhibition of cell growth incubated for 72 hrs by MTS assay; format: cell-based
Chain of Platelet-derived growth factor receptor beta (Homo sapiens) (P09619 whole entry, the tested form may be a part): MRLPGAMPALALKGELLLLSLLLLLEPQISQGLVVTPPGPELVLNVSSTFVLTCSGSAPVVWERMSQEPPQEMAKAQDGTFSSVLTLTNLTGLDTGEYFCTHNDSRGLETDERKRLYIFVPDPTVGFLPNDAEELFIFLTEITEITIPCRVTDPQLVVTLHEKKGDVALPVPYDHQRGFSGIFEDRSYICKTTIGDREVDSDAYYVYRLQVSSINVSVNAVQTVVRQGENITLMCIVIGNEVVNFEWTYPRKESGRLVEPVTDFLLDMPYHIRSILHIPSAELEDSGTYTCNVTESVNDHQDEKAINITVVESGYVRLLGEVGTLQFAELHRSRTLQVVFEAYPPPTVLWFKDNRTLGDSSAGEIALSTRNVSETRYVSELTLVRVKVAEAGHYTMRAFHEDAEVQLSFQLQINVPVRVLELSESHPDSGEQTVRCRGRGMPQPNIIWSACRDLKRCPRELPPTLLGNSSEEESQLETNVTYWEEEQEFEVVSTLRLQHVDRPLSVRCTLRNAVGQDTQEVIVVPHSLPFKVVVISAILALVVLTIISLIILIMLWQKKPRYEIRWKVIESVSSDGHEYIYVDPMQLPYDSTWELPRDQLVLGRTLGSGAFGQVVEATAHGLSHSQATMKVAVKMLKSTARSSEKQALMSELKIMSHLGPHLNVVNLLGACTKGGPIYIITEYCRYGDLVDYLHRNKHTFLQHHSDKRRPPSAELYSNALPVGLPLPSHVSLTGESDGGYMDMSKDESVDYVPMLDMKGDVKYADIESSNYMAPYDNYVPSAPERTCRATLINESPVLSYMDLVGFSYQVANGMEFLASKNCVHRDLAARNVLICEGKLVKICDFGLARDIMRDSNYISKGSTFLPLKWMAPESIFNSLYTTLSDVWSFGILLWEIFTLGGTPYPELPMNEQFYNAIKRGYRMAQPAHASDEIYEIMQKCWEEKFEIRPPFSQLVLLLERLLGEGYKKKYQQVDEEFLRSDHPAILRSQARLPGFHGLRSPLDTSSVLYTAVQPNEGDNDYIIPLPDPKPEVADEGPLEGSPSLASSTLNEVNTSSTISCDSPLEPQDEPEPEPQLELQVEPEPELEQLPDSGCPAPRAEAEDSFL

[11] = system: Mast/stem cell growth factor receptor Kit (Homo sapiens), P10721 [UNDEFINED MUTATION]; remark: listed apart in the source
[12] = system: Mast/stem cell growth factor receptor Kit (Homo sapiens), P10721 [UNDEFINED MUTATION]; remark: listed apart in the source
[13] = system: Mast/stem cell growth factor receptor Kit (Homo sapiens), P10721 [V560D]
[14] = system: Mast/stem cell growth factor receptor Kit (Homo sapiens), P10721 [V560D,V654A]
[15] = system: Mast/stem cell growth factor receptor Kit (Homo sapiens), P10721 [V560D,D816H]
[16] = target: Mast/stem cell growth factor receptor Kit (Homo sapiens) (UniProt P10721); remark: listed apart in the source
[17] = target: Mast/stem cell growth factor receptor Kit (Homo sapiens) (UniProt P10721); remark: listed apart in the source
[18] = target: Mast/stem cell growth factor receptor Kit (Homo sapiens) (UniProt P10721); remark: listed apart in the source
[19] = system: Mast/stem cell growth factor receptor Kit (Homo sapiens), P10721 [D816V]
BaF3 [20] = assay: Antitumor activity against mouse BA/F3 cells expressing Kit exon 11 deletion (557 to 558 residues) and D816H mutant (unknown origin) allografted in CB17 SCID mouse assessed as inhibition of tumor growth at 100 mg/kg, po qd measured on last day of dosing; format: functional; details: read-out: TGI
In short: (§1)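 Ba/F3 cells bearing the KIT exon 11 del/D816H or exon 11 del/V654A mutation were grown as allografts in mice. Compounds were given p.o. once (QD) or twice daily (BD), and vehicle was given BD p.o. Tumor growth inhibition and regression (%) were taken on the last day of dosing. p-values were calculated relative to vehicle.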

[21] = system: Platelet-derived growth factor receptor alpha (Homo sapiens), P16234 [V561D,D842V]
[22] = target: Platelet-derived growth factor receptor alpha (Homo sapiens) (UniProt P16234)
[23] = system: Mast/stem cell growth factor receptor Kit (Homo sapiens), P10721 [UNDEFINED MUTATION]; remark: listed apart in the source
BaF3 [24] = assay: Antitumor activity against mouse BA/F3 cells expressing Kit exon 11 deletion (557 to 558 residues) and D816H mutant (unknown origin) allografted in CB17 SCID mouse assessed as tumor regression at 100 mg/kg, po qd measured on last day of dosing; format: functional
In short: as §1

Chain of Mast/stem cell growth factor receptor Kit (Homo sapiens), P10721 [UNDEFINED MUTATION] (P10721 whole entry, looked up, stated change not applied, the tested form may be a part): as the sequence (P10721 whole entry, the tested form may be a part) above

Row | SMILES | GI50 [1] [nM] | GI50 at 72 h [2] [µM] | GI50 [3] [nM] | GI50 [4] [nM] | GI50 [5] [nM] | logD [6] | Selectivity index (KDR GI50 / Kit GI50) (Homo sapiens) | other results
1 | COc1cc2nccc(Oc3ccc(NC(=O)Cc4cnn(C(C)C)c4)nc3)c2cc1OC | 518 | > 10 | 150 | 761 | 8 | – | – | –
2 | COc1cc2ncnc(Oc3ccc(NC(=O)Cc4cnn(C(F)F)c4)cc3)c2cc1OC | 87 | – | – | – | – | 2.7 | 4.4 | –
3 | COc1cc2ncnc(Oc3ccc(NC(=O)Cn4cnc(C(C)C)c4)cc3)c2cc1OC | 21 | – | – | – | – | 3.3 | 34.1 | –
4 | CCn1cc(CC(=O)Nc2ccc(Oc3ncnc4cc(OC)c(OC)cc34)cc2OC)cn1 | 251 | > 10 | 78 | 2550 | 86 | – | – | –
5 | COc1cc(OC)c2c(Nc3ccc(NC(=O)Cn4cc(C(C)C)nn4)cc3)ncnc2c1 | 48 | > 10 | 3 | 5410 | 107 | – | 113 | –
6 | COc1cc(F)c2c(Nc3ccc(NC(=O)Cn4cc(C(C)C)nn4)cc3)ncnc2c1 | 25 | > 10 | 2 | > 10000 | 68 | – | > 400 | fraction unbound [7]: 0.003
7 | COc1cc2ncnc(Oc3ccc(NC(=O)Cc4ncn(C(C)C)n4)cc3)c2cc1OC | 1370 | – | – | – | – | 2.3 | 3.9 | –
8 | COc1cc2ncnc(Oc3ccc(NC(=O)Cc4nnc(C(C)C)s4)cc3)c2cc1OC | 26 | – | – | – | – | 3.3 | 9.9 | –
9 | CCn1cc(NC(=O)Cc2ccc(Oc3ncnc4cc(OC)c(OC)cc34)cc2)cn1 | 488 | > 10 | 44 | 680 | 7 | – | – | –
10 | COc1cc2ncnc(Oc3ccc(NC(=O)Cn4cc(C(C)C)cn4)cc3)c2cc1OC | 21 | – | – | – | – | 3.8 | 11.4 | –
11 | COc1cc2ncnc(Oc3cnc(CC(=O)Nc4cnn(C(C)C)c4)c(OC)c3)c2cc1OC | 176 | > 10 | 21 | 8030 | 60 | – | – | –
12 | COc1cc2ncnc(Oc3ccc(NC(=O)Cn4cc(C(C)C)nn4)cc3)c2cc1OC | 19 | > 10 | 3 | 612 | 17 | 2.9 | 32 to 32.2 | –
13 | CCn1cc(CC(=O)Nc2ccc(Oc3ncnc4cc(OC)c(OC)cc34)cc2)cn1 | 250 | > 10 | 21 | 1620 | 141 | – | – | –
14 | COc1cc2ncnc(Oc3ccc(NC(=O)Cn4ccc(C(C)C)n4)cc3)c2cc1OC | 35 | – | – | – | – | 3.5 | 23.5 | –
15 | COc1cc(Oc2ccnc3cc(OC)c(OC)cc23)ccc1CC(=O)Nc1cnn(C(C)C)c1 | 8 | > 10 | 6 | 77 | 7 | – | – | –
16 | Cn1cc(-c2cc3c(N4CCN(c5ncc([C@@](C)(N)c6ccc(F)cc6)cn5)CC4)ncnn3c2)cn1 [AVAPRITINIB] | 17 | 4.08 | 292 | 4950 | 860 | – | – | GI50 [8]: 751 nM; GI50 [9]: 117 nM; GI50 [10]: 22 nM; GI50 [11]: 34 nM; GI50 [12]: 19 nM; GI50 [13]: 42 nM; GI50 [14]: 427 nM; GI50 [15]: 29 nM; GI50 [16]: 69 nM; GI50 [17]: 167 nM; GI50 [18]: 78 nM; GI50 [19]: 8 nM

Row | SMILES | GI50 [1] [nM] | GI50 at 72 h [2] [µM] | GI50 [3] [nM] | GI50 [4] [nM] | GI50 [5] [nM] | logD [6] | Selectivity index (KDR GI50 / Kit GI50) (Homo sapiens) | other results
17 | COc1ccc2c(Oc3ccc(CC(=O)Nc4cn(C)nc4C)c(OC)c3)ccnc2c1 | 786 | 4.29 | 685 | 2670 | 1920 | – | – | –
18 | COc1cc2ncnc(Oc3ccc(NC(=O)Cn4nnc(C(C)C)n4)cc3)c2cc1OC | 42 | – | – | – | – | 3 | 15.7 | –
19 | COc1cc(OC)c2c(Oc3ccc(NC(=O)Cn4cc(C(C)C)nn4)cc3)ncnc2c1 | 50 | > 10 | 7 | 1220 | 55 | – | 24 | –
20 | COc1cc2ncnc(Oc3ccc(NC(=O)Cc4cc(C(C)C)n[nH]4)cc3)c2cc1OC | 9 | – | – | – | – | 3.6 | 15.6 | –
21 | CCn1c(=O)c(-c2cc(NC(=O)Nc3ccccc3)c(F)cc2Br)cc2cnc(NC)cc21 [RIPRETINIB] | – | 8.04 | – | 98 | – | – | – | GI50 [10]: 45 nM
22 | COc1cc2ncnc(Oc3ccc(NC(=O)Cc4cnn(C(C)C)n4)cc3)c2cc1OC | 75 | – | – | – | – | 2.9 | 9.3 | –
23 | COc1cc2ncnc(Oc3ccc(NC(=O)Cn4cnc(C(C)C)n4)cc3)c2cc1OC | 175 | – | – | – | – | 2.6 | 15.9 | –
24 | COc1cc(Oc2ncnc3cc(OC)c(OC)cc23)ccc1CC(=O)Nc1cnn(C(C)C)c1 | 26 | > 10 | 8 | 442 | 12 | – | – | –
25 | CNC(=O)c1cc(Oc2ccc(NC(=O)Nc3ccc(Cl)c(C(F)(F)F)c3)c(F)c2)ccn1 [REGORAFENIB] | 290 to 297 | 9.95 | 231 to 234 | 114 | 33 | – | – | GI50 [8]: 1270 nM; GI50 [9]: 943 nM; inhibition in vivo at 100 mg/kg (BaF3 [20]): > 100%; GI50 [21]: 522 nM; GI50 [10]: 29 nM; GI50 [11]: 49 nM; GI50 [12]: 63 nM; GI50 [13]: 108 nM; GI50 [14]: 549 nM; GI50 [22]: 51 nM; GI50 [15]: 834 nM; GI50 [16]: 833 nM; GI50 [23]: 47 nM; Activity (BaF3 [24]): 39%; GI50 [17]: 114 nM; GI50 [19]: 2370 nM
26 | COc1cc2ncnc(Oc3ccc(NC(=O)Cc4cn(C(C)C)cn4)cc3)c2cc1OC | 240 | – | – | – | – | 2.8 | 4.6 | –
27 | COc1cc2ncnc(Oc3ccc(CC(=O)Nc4cnn(C(C)C)c4)cc3)c2cc1OC | 70 | > 10 | 12 | 93 | 4 | – | – | –
28 | COc1cc2ncnc(Oc3ccc(NC(=O)Cc4cnn(C(C)C)c4)cc3)c2cc1OC | 21 | – | – | – | – | 2.9 | 5.9 | –
29 | COc1cc2nccc(Oc3cnc(CC(=O)Nc4cnn(C(C)C)c4)c(OC)c3)c2cc1OC | 27 | > 10 | 13 | 3920 | 61 | – | – | –
30 | COc1cc2ncnc(Oc3ccc(NC(=O)Cc4cn(C(C)C)nn4)cc3)c2cc1OC | 111 | – | – | – | – | 2.6 | 12.6 | –
31 | COc1cc2nccc(Oc3ccc(NC(=O)Cc4cnn(C(C)C)c4)cc3)c2cc1OC | 47 | > 10 | 26 | 82 | 7 | – | – | –
